# Data published in ChEMBL document CHEMBL3585302, “Synthesis and antibacterial activities of cadiolides A, B and C and analogues” (Bioorg Med Chem, 2015).
# Tested on: not listed separately
# Assay: Selectivity index, ratio of cytotoxicity against human neutrophils by MTT assay to antibacterial IC50 against Enterococcus faecalis CECT 481
# Assay type: toxicity
# Conditions: read-out: Selectivity Index
row,SMILES,selectivity ratio
1,O=C1O/C(=C\c2ccc(O)c(Br)c2)C(c2cc(Br)c(O)c(Br)c2)=C1C(=O)c1ccc(O)c(Br)c1,5
2,O=C1O/C(=C\c2ccc(O)c(Br)c2)C(c2ccc(O)c(Br)c2)=C1C(=O)c1ccco1,5

# Tested on: not listed separately
# Assay: Selectivity index, ratio of cytotoxicity against human neutrophils by MTT assay to antibacterial IC50 against Staphylococcus aureus CECT 86
# Assay type: toxicity
# Conditions: read-out: Selectivity Index
row,SMILES,selectivity ratio
1,O=C1O/C(=C\c2ccc(O)c(Br)c2)C(c2cc(Br)c(O)c(Br)c2)=C1C(=O)c1ccc(O)c(Br)c1,5
2,O=C1O/C(=C\c2ccc(O)c(Br)c2)C(c2ccc(O)c(Br)c2)=C1C(=O)c1ccco1,5

# Tested on: Escherichia coli
# Assay: Antibacterial activity against Escherichia coli CECT 100 assessed as inhibition of microbial growth incubated for 18 hrs by 2-fold microtiter broth dilution method
# Assay type: functional, organism-based
# Conditions: CECT 100, 18 h
# Summary of the method: (§1)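 Compounds in DMSO, ten 2-fold serial dilutions (125 down to 0.24 µg/mL tested). Bacteria at OD620 = 0.001 in Nutrient Broth mixed 1:1 with dilutions. Incubated overnight (18 h) at 28°C or 37°C according to strain. Growth read turbidimetrically at OD620. MIC is the lowest concentration giving complete growth inhibition. Triplicate runs. Tetracycline as reference.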
SMILES,IC50 [µM],MIC [µg/mL]
O=C1O/C(=C\c2ccc(O)c(Br)c2)C(c2cc(Br)c(O)c(Br)c2)=C1C(=O)c1ccc(O)c(Br)c1,> 175,> 125
O=C1O/C(=C\c2ccc(O)c(Br)c2)C(c2ccc(O)c(Br)c2)=C1C(=O)c1ccco1,29.4,15.6

# Tested on: not listed separately
# Assay: Selectivity index, ratio of cytotoxicity against human neutrophils by annexin V-FITC and propidium iodide staining based cytofluorometry to antibacterial IC50 against Salmonella typhi CECT 409
# Assay type: toxicity
# Conditions: read-out: Selectivity Index
row,SMILES,selectivity ratio
1,O=C1O/C(=C\c2ccc(O)c(Br)c2)C(c2cc(Br)c(O)c(Br)c2)=C1C(=O)c1ccc(O)c(Br)c1,5
2,O=C1O/C(=C\c2ccc(O)c(Br)c2)C(c2ccc(O)c(Br)c2)=C1C(=O)c1ccco1,5

# Tested on: not listed separately
# Assay: Selectivity index, ratio of cytotoxicity against human neutrophils by annexin V-FITC and propidium iodide staining based cytofluorometry to antibacterial IC50 against Escherichia coli CECT 405
# Assay type: toxicity
# Conditions: read-out: Selectivity Index
row,SMILES,selectivity ratio
1,O=C1O/C(=C\c2ccc(O)c(Br)c2)C(c2cc(Br)c(O)c(Br)c2)=C1C(=O)c1ccc(O)c(Br)c1,5
2,O=C1O/C(=C\c2ccc(O)c(Br)c2)C(c2ccc(O)c(Br)c2)=C1C(=O)c1ccco1,5

# Tested on: not listed separately
# Assay: Toxicity in human neutrophils assessed as cell survival at 30 uM incubated for 24 hrs by annexin V-FITC and propidium iodide staining based cytofluorometry
# Conditions: neutrophil
# Summary of the method: (§2)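 Freshly isolated donor neutrophils (2 x 10⁶ cells/mL stock, diluted into supplemented RPMI) cultured 24 h with 30 or 100 µM. Stained with annexin V-FITC/propidium iodide; 1 x 10⁴ cells analysed by flow cytometry. Gating: annexin V+/PI− apoptotic, V+/PI+ late apoptotic/necrotic, V−/PI− viable. Mean ± SEM, n=3, compared against vehicle.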
row,SMILES,Activity
1,O=C1O/C(=C\c2ccc(O)c(Br)c2)C(c2cc(Br)c(O)c(Br)c2)=C1C(=O)c1ccc(O)c(Br)c1,Non-toxic
2,O=C1O/C(=C\c2ccc(O)c(Br)c2)C(c2ccc(O)c(Br)c2)=C1C(=O)c1ccco1,Non-toxic

# Tested on: not listed separately
# Assay: Toxicity in human neutrophils assessed as induction of apoptosis at 30 and 100 uM incubated for 24 hrs by annexin V-FITC and propidium iodide staining based cytofluorometry
# Assay type: cell-based
# Conditions: neutrophil
# Summary of the method: as §2
row,SMILES,Activity
1,O=C1O/C(=C\c2ccc(O)c(Br)c2)C(c2cc(Br)c(O)c(Br)c2)=C1C(=O)c1ccc(O)c(Br)c1,Non-toxic
2,O=C1O/C(=C\c2ccc(O)c(Br)c2)C(c2ccc(O)c(Br)c2)=C1C(=O)c1ccco1,Non-toxic

# Tested on: Staphylococcus aureus
# Assay: Antibacterial activity against Staphylococcus aureus CECT 86 assessed as inhibition of microbial growth incubated for 18 hrs by 2-fold microtiter broth dilution method
# Assay type: functional, organism-based
# Conditions: CECT 86, 18 h
# Summary of the method: as §1
SMILES,IC50 [µM],MIC [µg/mL]
O=C1O/C(=C\c2ccc(O)c(Br)c2)C(c2cc(Br)c(O)c(Br)c2)=C1C(=O)c1ccc(O)c(Br)c1,2.72,1.95
O=C1O/C(=C\c2ccc(O)c(Br)c2)C(c2ccc(O)c(Br)c2)=C1C(=O)c1ccco1,3.66,1.95

# Tested on: Bacillus subtilis
# Assay: Antibacterial activity against Bacillus subtilis CECT 35 assessed as inhibition of microbial growth incubated for 18 hrs by 2-fold microtiter broth dilution method
# Assay type: functional, organism-based
# Conditions: CECT 35, 18 h
# Summary of the method: as §1
row,SMILES,MIC [µg/mL]
1,O=C1O/C(=C\c2ccc(O)c(Br)c2)C(c2cc(Br)c(O)c(Br)c2)=C1C(=O)c1ccc(O)c(Br)c1,125
2,O=C1O/C(=C\c2ccc(O)c(Br)c2)C(c2ccc(O)c(Br)c2)=C1C(=O)c1ccco1,125

# Tested on: not listed separately
# Assay: Selectivity index, ratio of cytotoxicity against human neutrophils by annexin V-FITC and propidium iodide staining based cytofluorometry to antibacterial IC50 against Enterococcus faecalis CECT 481
# Assay type: toxicity
# Conditions: read-out: Selectivity Index
row,SMILES,selectivity ratio
1,O=C1O/C(=C\c2ccc(O)c(Br)c2)C(c2cc(Br)c(O)c(Br)c2)=C1C(=O)c1ccc(O)c(Br)c1,5
2,O=C1O/C(=C\c2ccc(O)c(Br)c2)C(c2ccc(O)c(Br)c2)=C1C(=O)c1ccco1,5

# Tested on: not listed separately
# Assay: Selectivity index, ratio of cytotoxicity against human neutrophils by MTT assay to antibacterial IC50 against Salmonella typhi CECT 409
# Assay type: toxicity
# Conditions: read-out: Selectivity Index
row,SMILES,selectivity ratio
1,O=C1O/C(=C\c2ccc(O)c(Br)c2)C(c2cc(Br)c(O)c(Br)c2)=C1C(=O)c1ccc(O)c(Br)c1,5
2,O=C1O/C(=C\c2ccc(O)c(Br)c2)C(c2ccc(O)c(Br)c2)=C1C(=O)c1ccco1,5

# Tested on: Pectobacterium carotovorum
# Assay: Antibacterial activity against Erwinia carotovora CECT 225 assessed as inhibition of microbial growth incubated for 18 hrs by 2-fold microtiter broth dilution method
# Assay type: functional, organism-based
# Conditions: CECT 225, 18 h
# Summary of the method: as §1
row,SMILES,MIC [µg/mL]
1,O=C1O/C(=C\c2ccc(O)c(Br)c2)C(c2cc(Br)c(O)c(Br)c2)=C1C(=O)c1ccc(O)c(Br)c1,125
2,O=C1O/C(=C\c2ccc(O)c(Br)c2)C(c2ccc(O)c(Br)c2)=C1C(=O)c1ccco1,125

# Tested on: not listed separately
# Assay: Cytotoxicity against human neutrophils assessed as reduction in cell viability at 100 uM incubated for 24 hrs by MTT assay
# Assay type: cell-based
# Conditions: neutrophil
# Summary of the method: (§3)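 Neutrophils from buffy coats of healthy donors were isolated by Ficoll-Hypaque gradient and seeded at 2 x 10⁵ cells/mL in supplemented RPMI. Exposed to 30 or 100 µM for 24 h at 37 °C, then MTT (2 mg/mL in PBS) added for 3 h. Formazan dissolved in DMSO and read at 560 and 630 nm. Mean ± SEM of n=6-9 independent experiments, compared against vehicle.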
row,SMILES,Activity
1,O=C1O/C(=C\c2ccc(O)c(Br)c2)C(c2cc(Br)c(O)c(Br)c2)=C1C(=O)c1ccc(O)c(Br)c1,Toxic
2,O=C1O/C(=C\c2ccc(O)c(Br)c2)C(c2ccc(O)c(Br)c2)=C1C(=O)c1ccco1,Toxic

# Tested on: Bacillus cereus
# Assay: Antibacterial activity against Bacillus cereus CECT 148 assessed as inhibition of microbial growth incubated for 18 hrs by 2-fold microtiter broth dilution method
# Assay type: functional, organism-based
# Conditions: CECT 148, 18 h
# Summary of the method: as §1
SMILES,IC50 [µM],MIC [µg/mL]
O=C1O/C(=C\c2ccc(O)c(Br)c2)C(c2cc(Br)c(O)c(Br)c2)=C1C(=O)c1ccc(O)c(Br)c1,2.72,1.95
O=C1O/C(=C\c2ccc(O)c(Br)c2)C(c2ccc(O)c(Br)c2)=C1C(=O)c1ccco1,3.66,1.95

# Tested on: not listed separately
# Assay: Selectivity index, ratio of cytotoxicity against human neutrophils by MTT assay to antibacterial IC50 against Escherichia coli CECT 405
# Assay type: toxicity
# Conditions: read-out: Selectivity Index
row,SMILES,selectivity ratio
1,O=C1O/C(=C\c2ccc(O)c(Br)c2)C(c2cc(Br)c(O)c(Br)c2)=C1C(=O)c1ccc(O)c(Br)c1,5
2,O=C1O/C(=C\c2ccc(O)c(Br)c2)C(c2ccc(O)c(Br)c2)=C1C(=O)c1ccco1,5

# Tested on: Escherichia coli
# Assay: Antibacterial activity against Escherichia coli CECT 405 assessed as inhibition of microbial growth incubated for 18 hrs by 2-fold microtiter broth dilution method
# Assay type: functional, organism-based
# Conditions: CECT 405, 18 h
# Summary of the method: as §1
SMILES,IC50 [µM],MIC [µg/mL]
O=C1O/C(=C\c2ccc(O)c(Br)c2)C(c2cc(Br)c(O)c(Br)c2)=C1C(=O)c1ccc(O)c(Br)c1,2.72,1.95
O=C1O/C(=C\c2ccc(O)c(Br)c2)C(c2ccc(O)c(Br)c2)=C1C(=O)c1ccco1,3.66,1.95

# Tested on: not listed separately
# Assay: Toxicity in human neutrophils assessed as induction of necrosis at 100 uM incubated for 24 hrs by annexin V-FITC and propidium iodide staining based cytofluorometry
# Assay type: cell-based
# Conditions: neutrophil
# Summary of the method: as §2
row,SMILES,Activity [%]
1,O=C1O/C(=C\c2ccc(O)c(Br)c2)C(c2cc(Br)c(O)c(Br)c2)=C1C(=O)c1ccc(O)c(Br)c1,36
2,O=C1O/C(=C\c2ccc(O)c(Br)c2)C(c2ccc(O)c(Br)c2)=C1C(=O)c1ccco1,95

# Tested on: not listed separately
# Assay: Selectivity index, ratio of cytotoxicity against human neutrophils by annexin V-FITC and propidium iodide staining based cytofluorometry to antibacterial IC50 against Staphylococcus aureus CECT 86
# Assay type: toxicity
# Conditions: read-out: Selectivity Index
row,SMILES,selectivity ratio
1,O=C1O/C(=C\c2ccc(O)c(Br)c2)C(c2cc(Br)c(O)c(Br)c2)=C1C(=O)c1ccc(O)c(Br)c1,5
2,O=C1O/C(=C\c2ccc(O)c(Br)c2)C(c2ccc(O)c(Br)c2)=C1C(=O)c1ccco1,5

# Tested on: Salmonella typhi
# Assay: Antibacterial activity against Salmonella typhi CECT 409 assessed as inhibition of microbial growth incubated for 18 hrs by 2-fold microtiter broth dilution method
# Assay type: functional, organism-based, Salmonella enterica subsp. enterica serovar Typhi
# Conditions: Salmonella enterica, CECT 409, 18 h
# Summary of the method: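 Compounds in DMSO, ten 2-fold serial dilutions (125 down to 0.24 µg/mL), mixed 1:1 with bacteria in Nutrient Broth at OD620 = 0.001. Incubated overnight (18 h) at 28 or 37 °C depending on strain. Growth read turbidimetrically at OD620; MIC is the lowest concentration completely inhibiting growth, per CLSI. Triplicate runs; tetracycline reference.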
SMILES,IC50 [µM],MIC [µg/mL]
O=C1O/C(=C\c2ccc(O)c(Br)c2)C(c2cc(Br)c(O)c(Br)c2)=C1C(=O)c1ccc(O)c(Br)c1,2.72,1.95
O=C1O/C(=C\c2ccc(O)c(Br)c2)C(c2ccc(O)c(Br)c2)=C1C(=O)c1ccco1,3.66,1.95

# Tested on: not listed separately
# Assay: Cytotoxicity against human neutrophils assessed as reduction in cell viability at 30 uM incubated for 24 hrs by MTT assay
# Assay type: cell-based
# Conditions: neutrophil
# Summary of the method: as §3
row,SMILES,Activity
1,O=C1O/C(=C\c2ccc(O)c(Br)c2)C(c2cc(Br)c(O)c(Br)c2)=C1C(=O)c1ccc(O)c(Br)c1,Non-toxic
2,O=C1O/C(=C\c2ccc(O)c(Br)c2)C(c2ccc(O)c(Br)c2)=C1C(=O)c1ccco1,Non-toxic

# Tested on: Enterococcus faecalis
# Assay: Antibacterial activity against Enterococcus faecalis CECT 481 assessed as inhibition of microbial growth incubated for 18 hrs by 2-fold microtiter broth dilution method
# Assay type: functional, organism-based
# Conditions: CECT 481, 18 h
# Summary of the method: as §1
SMILES,IC50 [µM],MIC [µg/mL]
O=C1O/C(=C\c2ccc(O)c(Br)c2)C(c2cc(Br)c(O)c(Br)c2)=C1C(=O)c1ccc(O)c(Br)c1,2.72,1.95
O=C1O/C(=C\c2ccc(O)c(Br)c2)C(c2ccc(O)c(Br)c2)=C1C(=O)c1ccco1,3.66,1.95
